Measurements gathered from unrelated publications.
Compare with care: the assays were run in different laboratories.
CDK18: Cyclin-dependent kinase 18 (CDK18, Homo sapiens, UniProt Q07002)
CDK18 with cyclin Y: Cyclin-dependent kinase 18, with cyclin Y (CDK18, Homo sapiens, UniProt Q07002)

O=C(NS(=O)(=O)c1ccc(NCC2CCOCC2)c([N+](=O)[O-])c1)c1ccc(N2CCN(Cc3ccc(C(F)(F)F)cc3-c3ccc(Cl)cc3)CC2)cc1Oc1cnc2[nH]ccc2c1  remaining binding (CDK18; cell-free assay, competition with immobilised ligand; 1 µM): 100%
Cc1sc(C(=O)NC2COC2)cc1-n1cc(NC(=O)Nc2c(F)cccc2Cl)cn1  remaining activity (CDK18 with cyclin Y; enzyme activity, inhibitor; 10 µM): 119%
CN1CC(Oc2cnc(C#N)cc2-c2ccn3nc(NC(=O)C4CC4)cc3c2)C1  inhibition (CDK18 with cyclin Y; enzyme activity, inhibitor; 1 µM): 1%
CSc1cccnc1N1CCN(Cc2nc3ccccc3[nH]2)CC1  remaining binding (CDK18; cell-free assay, competition with immobilised ligand; 1 µM): 100%
O=C(Nc1cnn(-c2csc(C(=O)NC3COC3)c2)c1)Nc1ccccc1Cl  remaining activity (CDK18 with cyclin Y; enzyme activity, inhibitor; 5 µM): 101%
Fc1cccc(-n2cnc3c(NCc4nc5c(F)c(F)ccc5[nH]4)nc(N4CCOCC4)nc32)c1  binding vs control (CDK18; binding, competition with immobilised ligand; 10 µM): 37%
Cc1ccc(C(=O)Nc2ccc(CN3CCN(C)CC3)c(C(F)(F)F)c2)cc1C#Cc1cnc2cccnn12  remaining activity (CDK18; enzyme activity, inhibitor; 23.5 nM): 89%
Nc1ncnc2occ(-c3ccc(NC(=O)Nc4cc(C(F)(F)F)ccc4F)cc3)c12  remaining signal (CDK18; cell-free assay, inhibitor; 20 µM): 0.1%
COc1cc(Cl)c(C(=O)N[C@@H](CN[C@H]2CC[C@@H](N)CC2)Cc2ccc(C#N)cc2)cc1-c1ccc(CN[C@H](C)c2ccc(C)cc2)o1  remaining activity (CDK18 with cyclin Y; enzyme activity, inhibitor; 1 µM): 103%
O=[N+]([O-])c1cccc2[nH]c(CNc3nc(N4CCOCC4)nc4c3ncn4-c3ccsc3)nc12  binding vs control (CDK18; binding, competition with immobilised ligand; 10 µM): 62%
Cc1ccc(C(=O)NCc2ccsc2)cc1C#Cc1cn(C(C)C)c2ncnc(N)c12  activity vs control (CDK18 with cyclin Y; enzyme activity, inhibitor; 1 µM): 82%
